Key:
[1] = folding enthalpy; higher = less favourable; fluorescence melt of hairpins on a sequencing array, two-state fit; conditions: sodium 0.088 M
Procedure, shortened: (§1)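 With Cy3 and quencher oligos annealed, library hairpins on a sequenced MiSeq flow cell were imaged for Cy3 fluorescence in 50 mM Na-HEPES pH 8.0, 25 mM NaCl, in 2.5 °C steps up to 60 °C. Melting temperature and folding enthalpy were derived from bootstrapped two-state fits of signals normalised to pre-quench Cy3 and to control constructs. Four replicates were combined by inverse variance, with fitted temperatures raised by 9.35 °C to match UV melts.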

[2] = melting temperature; fluorescence melt of hairpins on a sequencing array, two-state fit, raised by 9.35 °C to match UV melts; conditions: sodium 0.088 M
Procedure, shortened: as §1

Row | Sequence | folding enthalpy [1] | Tm [2]
1 | GATCTTTGGGAAGATC ((((((....)))))) | -143 kJ/mol | 45.6 °C
2 | GATCTTTGTAAAGATC ((((((....)))))) | -144 kJ/mol | 47.5 °C
3 | GATCTTTGTAAGATC ((((((...)))))) | -121 kJ/mol | 45.5 °C
4 | GATCTTTTCAAAGATC ((((((....)))))) | -182 kJ/mol | 48.7 °C
5 | GATCTTTTGCAAGATC ((((((....)))))) | -146 kJ/mol | 42.8 °C
6 | GATCTTTTTAAAGATC ((((((....)))))) | -173 kJ/mol | 49.6 °C
7 | GATCTTTTTAAGATC ((((((...)))))) | -135 kJ/mol | 47.1 °C
8 | GATCTTTTTGAAGATC ((((((....)))))) | -144 kJ/mol | 46.1 °C
9 | GATGACCCGAAAGGGATC (((..(((....)))))) | -49 kJ/mol | 33.2 °C
10 | GATGACGAAAGTCAGATC ((((((....)))..))) | -74.6 kJ/mol | 52.1 °C
11 | GATGACGAAAGTCCGATC ((((((....)))..))) | -53.4 kJ/mol | 26.8 °C
12 | GATGACGAAAGTCTATC ((((((....))).))) | -68.5 kJ/mol | 39 °C
13 | GATGACGGAAACGTCATC (((((((....))))))) | -155 kJ/mol | 67.5 °C
14 | GATGAGCCGAAAGGCATC (((..(((....)))))) | -42.6 kJ/mol | 33.5 °C
15 | GATGAGCGAAAGCTATC (((.(((....)))))) | -61.3 kJ/mol | 35.1 °C
16 | GATGAGGCGAAAGCCATC (((..(((....)))))) | -54.7 kJ/mol | 36.3 °C
17 | GATGAGGGAAACCTTGTC ((..(((....)))..)) | -64.2 kJ/mol | 28.1 °C
18 | GATGATACGAAAGTAATC (((..(((....)))))) | -69 kJ/mol | 27.5 °C
19 | GATGATGGAAACATTATC (((.(((....))).))) | -127 kJ/mol | 35.5 °C
20 | GATGATGGAAACATTGTC ((..(((....)))..)) | -117 kJ/mol | 28.8 °C
21 | GATGATGGAAACGTCATC (((((.(....).))))) | -125 kJ/mol | 46.7 °C
22 | GATGCACGAAAGTGGATC (((.(((....))).))) | -157 kJ/mol | 54.9 °C
23 | GATGCCACGAAAGTGATC (((..(((....)))))) | -41.5 kJ/mol | 20.2 °C

Row | Sequence | folding enthalpy [1] | Tm [2]
24 | GATGCCCCGAAAGGGATC (((..(((....)))))) | -43.3 kJ/mol | 32.5 °C
25 | GATGCCGAAAGGCAATC ((((((....))).))) | -57.6 kJ/mol | 53 °C
26 | GATGCCGAAAGGCCAATC ((((((....)))..))) | -37 kJ/mol | 29.4 °C
27 | GATGCGCGAAAGCGTATC (((.(((....))).))) | -116 kJ/mol | 63 °C
28 | GATGCGGAAACGCATC ((((((....)))))) | -131 kJ/mol | 68.2 °C
29 | GATGCGGCGAAAGCCATC (((..(((....)))))) | -48.5 kJ/mol | 29.2 °C
30 | GATGCGGGAAACTGCATC (((((.(....).))))) | -178 kJ/mol | 54.7 °C
31 | GATGCTGCGAAAGCAATC (((..(((....)))))) | -41.3 kJ/mol | 29.3 °C
32 | GATGCTGGAAACAACATC ((((.((....)).)))) | -132 kJ/mol | 36.2 °C
33 | GATGCTGGAAACAGTATC (((.(((....))).))) | -141 kJ/mol | 47 °C
34 | GATGCTGGAAACGGTATC (((.(.(....).).))) | -95.4 kJ/mol | 31.2 °C
35 | GATGGACGAAAGTCATC (((.(((....)))))) | -75 kJ/mol | 45.7 °C
36 | GATGGAGCGAAAGCTATC (((..(((....)))))) | -43.8 kJ/mol | 30.2 °C
37 | GATGGCGAAAGCCGTATC ((((((....)))..))) | -27.4 kJ/mol | 43.8 °C
38 | GATGGCGAAAGCCTGATC ((((((....)))..))) | -46.1 kJ/mol | 33.6 °C
39 | GATGGCGGAAACACCACC (.(((.(....).))).) | -62 kJ/mol | 30.2 °C
40 | GATGGCGGAAACGCCGTC ((.((((....)))).)) | -89.6 kJ/mol | 58.3 °C
41 | GATGGCGGAAACGCTGTC ((..(((....)))..)) | -71.5 kJ/mol | 44 °C
42 | GATGGCGGAAACGTCATC ((((.((....)).)))) | -183 kJ/mol | 55.3 °C
43 | GATGGGCCGAAAGGCATC (((..(((....)))))) | -41.3 kJ/mol | 34.8 °C
44 | GATGGGGGAAACCCCGTC ((.((((....)))).)) | -103 kJ/mol | 52.7 °C
45 | GATGGGGGAAACCCTGTC ((..(((....)))..)) | -94.2 kJ/mol | 33.2 °C
46 | GATGGTGGAAACACCATC (((((((....))))))) | -165 kJ/mol | 65.1 °C

Row | Sequence | folding enthalpy [1] | Tm [2]
47 | GATGTACGAAAGTAGATC (((.(((....))).))) | -128 kJ/mol | 44 °C
48 | GATGTCCGAAAGGATATC (((.(((....))).))) | -149 kJ/mol | 52.3 °C
49 | GATGTCGAAAGACATC ((((((....)))))) | -152 kJ/mol | 66.3 °C
50 | GATGTCGGAAACGACACC (.(((((....))))).) | -47.7 kJ/mol | 40.4 °C
51 | GATGTGCCGAAAGGCATC (((..(((....)))))) | -33.6 kJ/mol | 36.1 °C
52 | GATGTGGCGAAAGCCATC (((..(((....)))))) | -36.7 kJ/mol | 38.5 °C
53 | GATGTGGGAAACCACATC (((((((....))))))) | -176 kJ/mol | 60.9 °C
54 | GATGTGGGAAACCGCATC ((((.((....)).)))) | -194 kJ/mol | 51.9 °C
55 | GATGTTGGAAACAATATC (((.(((....))).))) | -113 kJ/mol | 37.5 °C
56 | GATGTTGGAAACAATGTC ((..(((....)))..)) | -71.4 kJ/mol | 31.1 °C
57 | GATGTTGGAAACAGCATC ((((.((....)).)))) | -104 kJ/mol | 45.5 °C
58 | GATTACCGAAAGGTTATC (((.(((....))).))) | -109 kJ/mol | 42.4 °C
59 | GATTACGAAAGTAGAATC ((((((....)))..))) | -60.3 kJ/mol | 27.4 °C
60 | GATTACGGAAACGTAATC (((((((....))))))) | -210 kJ/mol | 55.5 °C
61 | GATTAGCGAAAGCTTATC (((.(((....))).))) | -85.6 kJ/mol | 39.1 °C
62 | GATTATGGAAACATAATC (((((((....))))))) | -160 kJ/mol | 49.1 °C
63 | GATTATGGAAACGTAATC (((((.(....).))))) | -153 kJ/mol | 35.6 °C
64 | GATTCACGAAAGTGCATC (((.(((....))).))) | -110 kJ/mol | 40.2 °C
65 | GATTCACGAAAGTGGATC (((.(((....))).))) | -164 kJ/mol | 52.5 °C
66 | GATTCAGGAAACTGGATC (((.(((....))).))) | -154 kJ/mol | 41.9 °C
67 | GATTCCGAAAGGAAAATC ((((((....)))..))) | -58.5 kJ/mol | 32.3 °C
68 | GATTCCGAAAGGATATC ((((((....))).))) | -86.5 kJ/mol | 39.5 °C

Reference: the array DNA melting data of Ke et al. (doi:10.1101/2024.01.08.574731)
